This note sets out measurements from ChEMBL document CHEMBL3856209, “Novel pyrazolopyridine derivatives as potential angiogenesis inhibitors: Synthesis, biological evaluation and transcriptome-based mechanistic analysis” (Eur J Med Chem, 2016).

The structures appear in SMILES notation. Activity calls are given as the source filed them.

Test [1] deals with HUVEC. The test can be described thus: Effect on RNA18S5 gene expression in serum-starved HUVEC after 6 hrs by microarray analysis relative to control. Format: functional, Homo sapiens.
The test system of test [2] is HUVEC. The test can be described thus: Effect on IL10 gene expression in serum-starved HUVEC after 24 hrs by microarray analysis relative to control. Format: functional, Homo sapiens. In outline:
(§1)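 Confluent, serum-starved HUVEC (pooled from 3–5 donors, passage ≤4) treated with 2 μM compound or vehicle with 2.5% FBS for 6 h or 24 h. Total RNA hybridized to Illumina Human-HT12 arrays. Data were background-corrected, vst-transformed and rsn-normalized. Hits called by moderated paired t-test versus DMSO-treated cells, p < 0.05 and log2 fold change >|0.5|.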

Test [3] deals with HUVEC. The test can be described thus: Effect on MMP1 gene expression in serum-starved HUVEC after 6 hrs by microarray analysis relative to control. It is filed as functional, Homo sapiens. In outline:
(§2)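 Serum-starved confluent HUVEC (pooled from 3–5 donors, passage ≤4) were treated with 2 μM compound or vehicle in 2.5% FBS for 6 h or 24 h, and total RNA was isolated. Hybridization was on Illumina Human-HT12. Data were processed with bgAdjust, vst and rsn normalization. Changes versus DMSO were called by moderated paired t-test at p < 0.05 and |log2 fold change| > 0.5.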

In test [4] the test system is HUVEC. The test can be described thus: Effect on GANAB gene expression in serum-starved HUVEC after 24 hrs by microarray analysis relative to control. Format: functional, Homo sapiens. In outline:
as §1

Test [5] concerns HUVEC. The test can be described thus: Effect on RHOB gene expression in serum-starved HUVEC after 6 hrs by microarray analysis relative to control. It is filed as functional, Homo sapiens.
Test [6] has as its system HUVEC. The test can be described thus: Effect on SLC30A7 gene expression in serum-starved HUVEC after 6 hrs by microarray analysis relative to control. Format: functional, Homo sapiens.
In test [7] the test system is HUVEC. The test can be described thus: Effect on ELMOD1 gene expression in serum-starved HUVEC after 24 hrs by microarray analysis relative to control. It is filed as functional, Homo sapiens. In outline:
as §1

Test [8] deals with HUVEC. The test can be described thus: Effect on FILIP1L gene expression in serum-starved HUVEC after 24 hrs by microarray analysis relative to control. Format: functional, Homo sapiens. In outline: as §1
The test system of test [9] is HUVEC. The test can be described thus: Effect on ASPM gene expression in serum-starved HUVEC after 6 hrs by microarray analysis relative to control. Format: functional, Homo sapiens. In outline:
(§3)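 Serum-starved confluent HUVEC treated with 2 μM compound or DMSO in 2.5% FBS for 6 h or 24 h; RNA hybridized to Illumina Human-HT12 arrays. Data background-corrected, vst-transformed and rsn-normalized. Differential probes called by moderated paired t-test (limma) at p < 0.05 and log2 fold change >|0.5| vs DMSO.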

For test [10], the system named is HUVEC. The test can be described thus: Effect on BHLHE40 gene expression in serum-starved HUVEC after 6 hrs by microarray analysis relative to control. It is filed as functional, Homo sapiens. In outline:
as §3

Test [11] deals with HUVEC. The test can be described thus: Effect on CTHRC1 gene expression in serum-starved HUVEC after 6 hrs by microarray analysis relative to control. It is filed as functional, Homo sapiens. In outline: as §1
The test system of test [12] is HUVEC. The test can be described thus: Effect on ANKRD1 gene expression in serum-starved HUVEC after 24 hrs by microarray analysis relative to control. It is filed as functional, Homo sapiens. In a few lines: as §3
In test [13] the test system is HUVEC. The test can be described thus: Effect on IL1RL1 gene expression in serum-starved HUVEC after 24 hrs by microarray analysis relative to control. Format: functional, Homo sapiens.
For test [14], the system named is HUVEC. The test can be described thus: Effect on SCD gene expression in serum-starved HUVEC after 24 hrs by microarray analysis relative to control. Format: functional, Homo sapiens.
For test [15], the system named is HUVEC. The test can be described thus: Effect on TM7SF2 gene expression in serum-starved HUVEC after 6 hrs by microarray analysis relative to control. Format: functional, Homo sapiens.
Test [16] has as its system HUVEC. The test can be described thus: Effect on HLA-DRA gene expression in serum-starved HUVEC after 6 hrs by microarray analysis relative to control. Format: functional, Homo sapiens.
Test [17] concerns HUVEC. The test can be described thus: Effect on ACACA gene expression in serum-starved HUVEC after 6 hrs by microarray analysis relative to control. Format: functional, Homo sapiens. In a few lines: as §3
A short description of test [18]: Downregulation of HMOX1 gene expression in serum-starved HUVEC at 2 uM after 24 hrs by qRT-PCR analysis. Format: functional, cell-based. The conditions noted are these: Homo sapiens. In outline: (§4)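 Serum-starved confluent HUVEC treated with 2 μM compound or vehicle in 2.5% FBS for 24 h. Total RNA isolated and qRT-PCR run in triplicate (95 °C 5 min; 40 cycles of 95 °C 5 s, 58 °C 20 s, 72 °C 5 s), normalized to RPS18S. Fold change vs control, n = 3.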
In general terms: In qPCR the cycle at which signal appears reflects the starting amount.

Test [19] concerns HUVEC. The test can be described thus: Effect on COL4A3BP gene expression in serum-starved HUVEC after 24 hrs by microarray analysis relative to control. It is filed as functional, Homo sapiens. In a few lines:
(§5)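 Confluent serum-starved HUVEC (primary, pooled from 3–5 donors, passage ≤4) treated with 2 μM compound or DMSO vehicle in 2.5% FBS for 6 h or 24 h. Total RNA hybridized to Illumina Human-HT12 arrays, background-corrected, vst-transformed and rsn-normalized. Differential expression versus DMSO by moderated paired t-test (p < 0.05, |log2 fold change| > 0.5).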

The subject of test [20] is HUVEC. The test can be described thus: Effect on HMGCR gene expression in serum-starved HUVEC after 6 hrs by microarray analysis relative to control. It is filed as functional, Homo sapiens. In outline: as §1
In test [21] the test system is HUVEC. The test can be described thus: Effect on CXCL16 gene expression in serum-starved HUVEC after 6 hrs by microarray analysis relative to control. Format: functional, Homo sapiens. In a few lines: as §5
For test [22], the system named is HUVEC. The test can be described thus: Effect on CENPW gene expression in serum-starved HUVEC after 6 hrs by microarray analysis relative to control. Format: functional, Homo sapiens. In outline: as §3
Test [23] deals with HUVEC. The test can be described thus: Effect on CTSH gene expression in serum-starved HUVEC after 24 hrs by microarray analysis relative to control. Format: functional, Homo sapiens. In outline:
as §1

Test [24] has as its system HUVEC. The test can be described thus: Effect on CMTM7 gene expression in serum-starved HUVEC after 24 hrs by microarray analysis relative to control. It is filed as functional, Homo sapiens. In a few lines:
as §5

Test [25] has as its system HUVEC. The test can be described thus: Effect on KIF11 gene expression in serum-starved HUVEC after 6 hrs by microarray analysis relative to control. It is filed as functional, Homo sapiens. In a few lines: as §1
Test [26] has as its system HUVEC. The test can be described thus: Effect on MVD gene expression in serum-starved HUVEC after 24 hrs by microarray analysis relative to control. It is filed as functional, Homo sapiens. In a few lines: as §2
In test [27] the test system is HUVEC. The test can be described thus: Effect on LSS gene expression in serum-starved HUVEC after 6 hrs by microarray analysis relative to control. It is filed as functional, Homo sapiens.
In test [28] the test system is HUVEC. The test can be described thus: Effect on YES1 gene expression in serum-starved HUVEC after 6 hrs by microarray analysis relative to control. It is filed as functional, Homo sapiens.
Test [29] has as its system HUVEC. The test can be described thus: Effect on LDLR gene expression in serum-starved HUVEC after 6 hrs by microarray analysis relative to control. Format: functional, Homo sapiens. In outline:
as §2

Test [30] deals with HUVEC. The test can be described thus: Effect on HLA-DRB4 gene expression in serum-starved HUVEC after 24 hrs by microarray analysis relative to control. It is filed as functional, Homo sapiens.
A short description of test [31]: Downregulation of CCNA2 gene expression in serum-starved HUVEC at 2 uM after 24 hrs by qRT-PCR analysis. Format: functional, cell-based. The conditions noted are these: Homo sapiens. In a few lines:
as §4

In test [32] the test system is HUVEC. The test can be described thus: Effect on CENPF gene expression in serum-starved HUVEC after 24 hrs by microarray analysis relative to control. Format: functional, Homo sapiens. In a few lines: (§6)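 Serum-starved confluent HUVEC (primary, pooled from 3–5 donors, passage ≤4) treated with 2 μM test compound or DMSO vehicle (working dilutions ≤0.1% v/v) in presence of 2.5% FBS for 6 h or 24 h; total RNA hybridized to Illumina Human-HT12 arrays; background correction, vst, rsn normalization; moderated paired t-test versus DMSO, thresholds p < 0.05 and log2 fold change >|0.5|.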

Test [33] concerns HUVEC. The test can be described thus: Effect on AIF1 gene expression in serum-starved HUVEC after 24 hrs by microarray analysis relative to control. Format: functional, Homo sapiens. In a few lines: as §3
The subject of test [34] is HUVEC. The test can be described thus: Effect on CDCA8 gene expression in serum-starved HUVEC after 24 hrs by microarray analysis relative to control. It is filed as functional, Homo sapiens. In outline: as §6
Test [35] has as its system HUVEC. The test can be described thus: Effect on FABP4 gene expression in serum-starved HUVEC after 6 hrs by microarray analysis relative to control. It is filed as functional, Homo sapiens. In a few lines:
as §5

In the case of `COc1ccc(Cn2nc(-c3ccccc3)c3cc(Nc4ccc(N5CCN(C)CC5)cc4)nc(N4CCNCC4)c32)cc1`, the log2FC in [1] is -0.2889; in test [2], 0.5464; in [3], -0.1422; in test [4], -0.5222.
With `COc1ccc(Cn2nc(-c3ccccc3)c3cc(Cl)nc(N4CCNCC4)c32)cc1`, the log2FC in test [5] was -0.225; in [6], 0.512; in test [7] it was -0.514; in test [8], 0.0497. In addition, the “fold change (FC)” value in [9] was determined as 0.1684.
As for `COc1ccc(Cn2nc(-c3ccccc3)c3cc(Nc4ccc(N5CCN(C)CC5)cc4)nc(N4CCN(C)CC4)c32)cc1`, the “fold change (FC)” value in [10] is reported as 0.7182; in [13] it was -0.5903; in test [16], 0.8911; in [17], 0.1305; in test [19], -0.1456; in [20], 1.0317. Besides, the “fold change (FC)” value was 0.5236 in test [21]; 0.5435 in [24]; 0.073 in test [25]; 0.4912 in test [27]; 0.9404 in [29]; -0.7151 in test [32]. The results for the “fold change (FC)” value in test [34] and in test [35] were -0.8847 and 0.3036, respectively. Moreover, the log2FC in test [11] is given as -0.0221; in test [12] it was 0.2203; in test [14], 1.4341; in test [15] it was 0.343; in test [22], -0.2667; in test [23] it was -0.6409. Besides, the log2FC in test [26] is given as 1.3802; in test [28] it was 0.3231; in test [30], -0.7509; in [33], -0.7905. The outcome in [18] and in test [31] was Active.
